According to the M2OR odorant receptor database:

Tests used:
Settings in all cases: stereoisomer not certain
Or5an6 (Mus musculus) = Or5an6 (Mus musculus) (UniProt Q8VFV4)
How it was run: (§1)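 Transient luciferase assays in mammalian cell lines were common, though methods varied by source. The values come from published papers and their supplementary material, with extra details from the original authors when needed. Responsive refers to a measured signal the original authors judged statistically different from baseline, and non-responsive (inactive) to the remainder.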

Or1m1 (Mus musculus) = biological target: T1, Or1m1 (Mus musculus) (UniProt Q8VFM9)
T1 sequence (whole entry): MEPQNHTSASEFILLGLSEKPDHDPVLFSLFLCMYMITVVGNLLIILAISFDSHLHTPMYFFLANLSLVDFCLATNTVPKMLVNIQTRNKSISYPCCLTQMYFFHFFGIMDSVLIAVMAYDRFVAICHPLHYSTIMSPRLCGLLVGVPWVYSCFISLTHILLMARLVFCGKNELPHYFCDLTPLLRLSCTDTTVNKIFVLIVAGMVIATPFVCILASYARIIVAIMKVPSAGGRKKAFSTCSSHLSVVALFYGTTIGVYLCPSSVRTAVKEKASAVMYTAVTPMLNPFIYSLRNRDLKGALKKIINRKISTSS
How it was run: as §1

Or5ar1 (Mus musculus) = biological target: T2, Or5ar1 (Mus musculus) (UniProt Q8VGS3)
T2 sequence (whole entry): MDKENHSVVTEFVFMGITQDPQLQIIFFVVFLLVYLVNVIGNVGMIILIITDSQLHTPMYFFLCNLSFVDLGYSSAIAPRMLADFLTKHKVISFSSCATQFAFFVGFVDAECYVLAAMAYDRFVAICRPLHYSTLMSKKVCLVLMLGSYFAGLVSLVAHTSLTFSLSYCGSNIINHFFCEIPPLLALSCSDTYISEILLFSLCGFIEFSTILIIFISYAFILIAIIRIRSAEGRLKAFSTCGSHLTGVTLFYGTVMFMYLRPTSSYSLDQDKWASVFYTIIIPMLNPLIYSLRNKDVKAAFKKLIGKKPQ
How it was run: as §1

UniProt A2ATE5 = biological target: T3, UniProt A2ATE5
T3 sequence (whole entry): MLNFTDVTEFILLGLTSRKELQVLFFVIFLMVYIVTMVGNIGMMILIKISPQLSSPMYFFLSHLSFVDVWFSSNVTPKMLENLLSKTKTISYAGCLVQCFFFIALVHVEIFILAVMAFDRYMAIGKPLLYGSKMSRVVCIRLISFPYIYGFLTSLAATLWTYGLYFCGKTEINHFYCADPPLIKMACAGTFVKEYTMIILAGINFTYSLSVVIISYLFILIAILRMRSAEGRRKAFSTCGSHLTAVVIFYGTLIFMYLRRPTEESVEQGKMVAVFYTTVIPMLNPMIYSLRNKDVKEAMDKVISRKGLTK
How it was run: as §1

UniProt A2AVB0 = biological target: T4, UniProt A2AVB0
T4 sequence (whole entry): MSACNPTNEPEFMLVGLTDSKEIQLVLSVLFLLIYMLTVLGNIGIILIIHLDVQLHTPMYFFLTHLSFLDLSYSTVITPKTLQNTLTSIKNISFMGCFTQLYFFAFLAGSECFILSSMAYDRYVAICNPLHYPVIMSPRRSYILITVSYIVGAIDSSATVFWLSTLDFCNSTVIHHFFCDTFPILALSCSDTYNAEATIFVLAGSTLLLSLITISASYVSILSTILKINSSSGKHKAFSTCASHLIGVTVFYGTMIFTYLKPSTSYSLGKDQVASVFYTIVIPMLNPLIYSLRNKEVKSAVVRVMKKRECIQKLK
How it was run: as §1

Or2c1 (Mus musculus) = biological target: T5, Or2c1 (Mus musculus) (UniProt P23275)
T5 sequence (whole entry): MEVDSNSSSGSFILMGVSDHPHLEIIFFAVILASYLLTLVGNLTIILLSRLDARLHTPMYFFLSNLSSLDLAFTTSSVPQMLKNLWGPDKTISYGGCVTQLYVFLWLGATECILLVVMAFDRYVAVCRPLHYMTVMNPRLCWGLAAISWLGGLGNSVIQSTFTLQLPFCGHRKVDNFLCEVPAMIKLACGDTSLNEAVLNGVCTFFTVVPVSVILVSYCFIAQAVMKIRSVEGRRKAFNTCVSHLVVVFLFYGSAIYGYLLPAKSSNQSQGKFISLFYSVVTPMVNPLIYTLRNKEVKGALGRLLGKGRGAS
How it was run: as §1

Or5p80 (Mus musculus) = biological target: T6, Or5p80 (Mus musculus) (UniProt Q8VG42)
T6 sequence (whole entry): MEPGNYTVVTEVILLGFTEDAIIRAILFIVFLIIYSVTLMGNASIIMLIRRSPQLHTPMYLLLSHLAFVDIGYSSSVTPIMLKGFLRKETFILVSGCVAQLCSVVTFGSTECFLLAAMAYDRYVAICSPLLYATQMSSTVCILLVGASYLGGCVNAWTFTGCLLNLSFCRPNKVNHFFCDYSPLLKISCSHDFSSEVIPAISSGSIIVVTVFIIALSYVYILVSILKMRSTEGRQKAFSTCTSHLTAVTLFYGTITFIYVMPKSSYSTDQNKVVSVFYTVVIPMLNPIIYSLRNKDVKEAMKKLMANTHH
How it was run: as §1

Or7a40 (Mus musculus) = biological target: T7, Or7a40 (Mus musculus) (UniProt Q9JHB2)
T7 sequence (whole entry): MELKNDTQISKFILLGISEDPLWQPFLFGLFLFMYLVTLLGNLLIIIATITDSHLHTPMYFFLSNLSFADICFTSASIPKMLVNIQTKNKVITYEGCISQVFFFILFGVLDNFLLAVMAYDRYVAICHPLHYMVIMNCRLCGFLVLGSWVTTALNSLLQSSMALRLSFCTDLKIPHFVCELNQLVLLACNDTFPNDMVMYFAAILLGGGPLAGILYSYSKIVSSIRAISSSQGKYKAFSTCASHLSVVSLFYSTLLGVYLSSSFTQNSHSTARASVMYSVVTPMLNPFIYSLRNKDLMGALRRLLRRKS
How it was run: as §1

UniProt A2AVB5 = biological target: T8, UniProt A2AVB5
T8 sequence (whole entry): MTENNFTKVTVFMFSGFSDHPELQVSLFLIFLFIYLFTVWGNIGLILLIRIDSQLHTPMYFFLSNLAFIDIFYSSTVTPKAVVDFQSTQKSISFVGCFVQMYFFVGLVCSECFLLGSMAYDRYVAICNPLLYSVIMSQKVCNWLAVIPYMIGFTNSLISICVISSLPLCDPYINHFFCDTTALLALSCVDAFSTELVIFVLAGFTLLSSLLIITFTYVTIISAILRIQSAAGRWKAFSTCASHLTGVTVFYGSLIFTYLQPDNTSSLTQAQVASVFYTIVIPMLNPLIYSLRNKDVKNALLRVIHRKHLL
How it was run: as §1

OR9G9 = test system: OR9G9
How it was run: as §1

Or5p57 (Mus musculus) = Or5p57 (Mus musculus) (UniProt Q8VEZ0)
How it was run: as §1

Measured: odorant receptor agonist call

Or5p57 (Mus musculus), sequence (Q8VEZ0 whole entry): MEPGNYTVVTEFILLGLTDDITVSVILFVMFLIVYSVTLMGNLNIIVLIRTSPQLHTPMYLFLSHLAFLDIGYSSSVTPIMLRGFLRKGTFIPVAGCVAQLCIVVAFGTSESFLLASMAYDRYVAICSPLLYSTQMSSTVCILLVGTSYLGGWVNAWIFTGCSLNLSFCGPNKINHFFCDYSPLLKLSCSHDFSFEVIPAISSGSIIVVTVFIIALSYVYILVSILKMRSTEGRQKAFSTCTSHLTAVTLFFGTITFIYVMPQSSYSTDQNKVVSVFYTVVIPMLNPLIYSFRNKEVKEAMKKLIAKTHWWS
Or5an6 (Mus musculus), sequence (Q8VFV4 whole entry): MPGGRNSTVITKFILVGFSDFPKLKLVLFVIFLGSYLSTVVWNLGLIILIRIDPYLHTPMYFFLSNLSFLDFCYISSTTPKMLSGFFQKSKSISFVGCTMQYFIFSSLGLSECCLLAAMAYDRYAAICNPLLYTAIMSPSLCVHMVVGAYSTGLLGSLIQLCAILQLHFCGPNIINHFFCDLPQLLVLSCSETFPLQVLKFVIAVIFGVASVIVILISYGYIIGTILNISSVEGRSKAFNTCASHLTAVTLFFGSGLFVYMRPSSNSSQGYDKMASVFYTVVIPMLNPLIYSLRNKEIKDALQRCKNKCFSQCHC
OR9G9, sequence (as listed by the source): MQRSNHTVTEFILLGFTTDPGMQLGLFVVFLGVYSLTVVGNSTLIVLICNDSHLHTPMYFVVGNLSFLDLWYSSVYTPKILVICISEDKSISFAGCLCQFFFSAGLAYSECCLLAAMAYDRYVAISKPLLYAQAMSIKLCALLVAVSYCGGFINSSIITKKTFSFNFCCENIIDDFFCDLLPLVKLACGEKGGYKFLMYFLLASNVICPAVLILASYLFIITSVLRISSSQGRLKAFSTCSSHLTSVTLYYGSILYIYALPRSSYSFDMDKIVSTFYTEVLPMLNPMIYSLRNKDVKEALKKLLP

CC(=O)c1cc(C(C)(C)C)cc2c1CCC2(C)C
active: Or5an6 (Mus musculus)

CCCCCCC(Br)C(=O)O (centres undefined)
inactive: Or1m1 (Mus musculus) | Or5ar1 (Mus musculus) | UniProt A2ATE5 | UniProt A2AVB0

O=c1cc(O)c2ccccc2o1
not listed: Or5an6 (Mus musculus) | OR9G9 | Or5p57 (Mus musculus)
inactive: all other assays above

O=Cc1ccccc1
inactive: Or1m1 (Mus musculus) | Or5ar1 (Mus musculus) | UniProt A2ATE5 | UniProt A2AVB0

COc1ccc(C=O)cc1
inactive: Or1m1 (Mus musculus) | Or5ar1 (Mus musculus) | UniProt A2ATE5 | UniProt A2AVB0

O=CC=Cc1ccccc1
inactive: Or1m1 (Mus musculus) | Or5ar1 (Mus musculus) | UniProt A2ATE5 | UniProt A2AVB0
active: OR9G9

O=Cc1ccc2c(c1)OCO2
inactive: Or1m1 (Mus musculus) | Or5ar1 (Mus musculus) | UniProt A2ATE5 | UniProt A2AVB0

Oc1ccccc1Br
inactive: Or1m1 (Mus musculus) | Or5ar1 (Mus musculus) | UniProt A2ATE5 | UniProt A2AVB0

O=C(O)CCCCCCCBr
inactive: Or5p57 (Mus musculus)

Cc1ccc(OC(=O)Cc2ccccc2)cc1
inactive: Or1m1 (Mus musculus) | Or5ar1 (Mus musculus) | UniProt A2ATE5 | UniProt A2AVB0
